{"source": "paper PMC3251632", "about": "(Cancer research, 2011)", "key": {"[1]": {"target": "σ-2 receptor (Homo sapiens, UniProt Q5BJF2)", "sequence (Q5BJF2 whole entry)": "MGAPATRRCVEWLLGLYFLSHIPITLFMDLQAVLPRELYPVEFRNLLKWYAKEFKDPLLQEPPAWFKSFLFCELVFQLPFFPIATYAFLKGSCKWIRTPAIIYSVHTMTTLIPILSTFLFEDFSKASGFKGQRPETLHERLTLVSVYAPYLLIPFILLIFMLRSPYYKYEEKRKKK", "assay": "Competitive displacement of fluorescent sigma-2 ligand SW120", "format": "binding, human (CFPAC cells)", "details": "compared to non-conjugated SV119; CFPAC cells"}, "[2]": {"details": "ref ([30]–[32]); cited from earlier work"}, "[3]": {"test_system": "Akt", "assay": "Akt phosphorylation in CFPAC cells", "format": "cell-based, human"}, "[4]": {"test_system": "CFPAC tumors", "assay": "Xenograft CFPAC tumor growth", "format": "in vivo, human tumor in nude mice", "details": "daily treatment for one week, CFPAC-bearing nude mice, n = 12 per group", "outline": "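Female nu/nu mice, 8–12 weeks old, carried 2 × 10^6 CFPAC cells in the flank. Treatment began ~2 weeks after implantation (mean diameter ~6–7 mm) and was given daily for one week, n = 12 per group. Tumour growth was measured by caliper as mean diameter. Groups were compared by one-tailed Student's t test.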"}, "[5]": {"details": "SW43 by itself, vs SV119; ref ([24]); cited from earlier work"}, "[6]": {"test_system": "pancreatic cancer cell lines", "assay": "Killing capacity in additional pancreatic cancer cell lines in vitro", "format": "cell-based", "details": "all cell lines under investigation; supplementary Fig. 3"}, "[7]": {"test_system": "Panc02 tumors", "assay": "In vivo apoptosis in Panc02 tumors", "parameters": "species or system mouse (C57BL/6)", "details": "single i.p. dose (S2-Bim 400 μg), next day, n = 3", "outline": "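Female C57BL/6 mice, 8–12 weeks old, received 1 × 10^6 Panc02 cells subcutaneously in the right flank. At two weeks (mean tumour diameter ~5 mm) they got a single i.p. dose of 400 μg. Tumours were harvested 24 h later. For TUNEL, tumours were stained directly. For caspase-3, tumours were minced to 1 mm and digested 45 min in RPMI with 1 mg/mL collagenase and 0.1 mg/mL DNase, filtered, ACK-lysed, resuspended in PBS pH 7.4, fixed in 1% paraformaldehyde, and read by flow cytometry for activated caspase-3.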"}, "[8]": {"test_system": "Panc02 tumors", "assay": "Syngeneic Panc02 tumor growth and survival", "format": "in vivo, mouse (C57BL/6)", "details": "C57BL/6 mice with Panc02 tumors; supplementary Fig. 4", "outline": "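Female C57BL/6 mice, 8–12 weeks old, carried 1 × 10^6 Panc02 cells in the flank. Dosing began ~2 weeks after implantation (mean diameter ~6–7 mm): i.p. every other day for two weeks, n = 12 per group. Mice were euthanised at tumour ulceration or a mean diameter of 15 mm. Survival was plotted as Kaplan-Meier curves and compared by log-rank test.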"}, "[9]": {"test_system": "Panc02 cells", "assay": "Caspase-3 activation", "format": "cell-based, mouse", "details": "10 μM, 24 h, flow cytometry"}}, "note": "Entries after “also recorded” stand apart in the source; their conditions may differ."}
{"compound": "CC(C)=CCN1CC[C@]2(C)c3cc(O)ccc3C[C@H]1[C@H]2C", "note": "[(+)-pentazocine, reference compound]", "values": [{"measurement": "displacement of SW120 (in words)", "setting": "[1]", "value": "unable to compete off SW120"}]}
{"compound": "CC1(C)CCC(c2ccc(Cl)cc2)=C(CN2CCN(c3ccc(C(=O)NS(=O)(=O)c4ccc(N[C@H](CCN5CCOCC5)CSc5ccccc5)c(S(=O)(=O)C(F)(F)F)c4)cc3)CC2)C1", "note": "[ABT-263]", "values": [{"measurement": "oral bioavailability (in words)", "setting": "[2]", "value": "orally bioavailable"}]}
{"compound": "COc1ccc(C)cc1NC(=O)OC1C[C@H]2CCC[C@@H](C1)N2CCCCCCN", "note": "(stereo partly drawn) [SV119]", "values": [{"measurement": "activation status of the two central kinases (Akt and p70 S6 kinase)", "setting": "[3]; SV119 alone, 24 hours, also p70 S6 kinase (data not shown)", "value": "incapable of altering the activation status of these two central kinases"}, {"measurement": "tumor growth, CFPAC xenograft (in words)", "setting": "[4]", "value": "somewhat reduced tumor growth rate"}]}
{"compound": "COc1ccc(C)cc1NC(=O)OC1CC2CCCC(C1)N2CCCCCCCCCCN", "note": "(stereo not drawn) [SW43]", "values": [{"measurement": "cytotoxicity relative to SV119", "setting": "[5]", "value": "twice as cytotoxic by itself"}]}
{"compound": "EIWIAQEARRIGAEFNAYYAR-OH [S2-BimX]", "values": [{"measurement": "potency / response of pancreatic cancer cell lines (in words)", "setting": "[6]", "value": "virtually no activity in all cell lines tested; also recorded: complete loss of killing activity"}, {"measurement": "displacement of SW120 (in words)", "setting": "[1]", "value": "displaced SW120 in a dose-dependent fashion"}, {"measurement": "tumor cell apoptosis (activated caspase-3) in words", "setting": "[7]", "value": "only background signals"}, {"measurement": "time by which all mice had died", "setting": "[8]", "value": "43 days post tumor inoculation"}, {"measurement": "tumor growth, CFPAC xenograft (in words)", "setting": "[4]", "value": "somewhat reduced tumor growth rate; also recorded: elicited SV119 baseline activity"}]}
{"compound": "LDPKLMKEEQMSQAQLFTRSFDDGL-OH [S2-CTMP-4]", "values": [{"measurement": "interference with Akt activation (phosphorylation)", "setting": "[3]; CFPAC cells, 24 hours post-treatment", "value": "capable of interfering with Akt activation"}, {"measurement": "fold increase in apoptosis (caspase-3 induction) vs SV119 alone", "setting": "[9]", "value": 1.3, "unit": "fold"}]}
